Activity and IC50 data for three compounds are collected here from ChEMBL document CHEMBL4257452, “A mini-library system to investigate non-essential residues of lipid-phosphatidylserine (PS) binding peptide-peptoid hybrid PPS1” (Medchemcomm, 2017).

Series [1] has as its system HCC4017. Put plainly: Cytotoxicity against human HCC4017 cells assessed as reduction in cell viability up to 100 uM after 24 hrs by MTS assay. The format is functional, cell-based. Particulars: in the assay text read “up to 50 uM” for “up to 100 uM”. The method in brief:
(§1)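 HCC4017 lung cancer cells (RPMI, 5% FBS) were seeded at 10 000 cells/well in triplicate and adhered overnight. Purified compounds were given as a concentration gradient for 24 h. MTS reagent was added for 2 h and absorbance read at 490 nm. IC50 was taken from the viability curves.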
(Tetrazolium dyes change colour on reduction, which living cells bring about.)

For series [2], the system named is HCC4017. Put plainly: Cytotoxicity against human HCC4017 cells assessed as reduction in cell viability at 20 uM after 24 hrs by MTS assay. The format is functional, cell-based. The method in brief:
(§2)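 HCC4017 cells (RPMI, 5% FBS) and HBEC-3KT normal lung cells (KSFM with recombinant human EGF and bovine pituitary extract) were plated at 10 000 cells/well in triplicate and left to adhere overnight. They were exposed to 1 or 20 μM compound for 24 h. MTS reagent was then added for 2 h and absorbance read at 490 nm. Viability is % of untreated control wells.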

Series [3] can be described thus: Cytotoxicity against human HBEC3-KT cells assessed as reduction in cell viability at 20 uM after 24 hrs by MTS assay. The class given is cell-based. Summed up:
as §2

Series [4] concerns HCC4017. Put plainly: Cytotoxicity against human HCC4017 cells assessed as reduction in cell viability at 1 uM after 24 hrs by MTS assay. The format is functional, cell-based. The method in brief:
as §2

Series [5] deals with HCC4017. Put plainly: Cytotoxicity against human HCC4017 cells assessed as reduction in cell viability up to 100 uM after 24 hrs by calcein-AM dye based fluorescence assay. Particulars: in the assay text read “up to 50 uM” for “up to 100 uM”. The class given is functional. The method in brief:
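HCC4017 cells were seeded at 10 000 cells/well in triplicate, adhered overnight, and treated with a graded series of compounds for 24 h. Medium was replaced with PBS containing calcein AM (1 mM as printed) for 15 min at room temperature. Fluorescence emission was read at 520 nm.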

Series [6] is described as follows: Cytotoxicity against human HBEC3-KT cells assessed as reduction in cell viability at 1 uM after 24 hrs by MTS assay. The format is cell-based. The method in brief:
as §2

For series [7], the system named is HCC4017. Put plainly: Cytotoxicity against human HCC4017 cells assessed as reduction in cell viability after 24 hrs by MTS assay. The format is functional, cell-based. Particulars: HCC4017, 24 h. Summed up: as §1

The structures appear in SMILES notation. The source made the active and inactive calls. No cut-off for these calls is given here. Starred links: 1 amine or outer side, 2 acyl side, 3 side chain; linkers in the order of their positions; H or OH if unused. Positions of bridges follow the written chain, without caps; N, C: chain ends. Non-standard residues stand in square brackets, D forms with d. Residues, ends and D or L forms follow the SMILES beside them. Chains are numbered I, II in the order given. Gly(N-piperonyl) = O=C(O)CNCc1ccc2c(c1)OCO2; N(4-MeOBn)Gly = COc1ccc(CNCC(=O)O)cc1; X1 = COc1cccc(CN(CC(=O)[*:2])[*:1])c1; X2 = CC(CN(CC(=O)[*:2])[*:1])c1ccccc1; X3 = CC(c1ccccc1)N(CC(=O)[*:2])[*:1]

As to `COc1ccc(CN(CC(=O)NC(CCC(=O)O)C(=O)NC(CCCCN)C(=O)NC(CCCCN)C(=O)NC(CCSC)C(=O)NCCCCC(NC(=O)C(CCSC)NC(=O)C(CCCCN)NC(=O)C(CCCCN)NC(=O)C(CCC(=O)O)NC(=O)CN(Cc2ccc(OC)cc2)C(=O)CN(C(=O)CN(Cc2ccc3c(c2)OCO3)C(=O)CNC(C)c2ccccc2)C(C)c2ccccc2)C(N)=O)C(=O)CN(C(=O)CN(Cc2ccc3c(c2)OCO3)C(=O)CNC(C)c2ccccc2)C(C)c2ccccc2)cc1` (centres undefined) (I: H-[X3][Gly(N-piperonyl)][X3][N(4-MeOBn)Gly]EKKMK-NH2 / II: H-[X3][Gly(N-piperonyl)][X3][N(4-MeOBn)Gly]EKKM; amide I:9-II:C; configuration not given here), the outcome in the series on HCC4017 [1] and with HCC4017 [2] was inactive.
As for `COc1ccc(CN(CC(=O)N(CC(=O)NC(CCCCN)C(=O)NC(CCCCN)C(=O)NC(CCSC)C(=O)NCCCCC(NC(=O)C(CCSC)NC(=O)C(CCCCN)NC(=O)C(CCCCN)NC(=O)CN(Cc2cccc(OC)c2)C(=O)CN(Cc2ccc(OC)cc2)C(=O)CN(C(=O)CN(Cc2ccc3c(c2)OCO3)C(=O)CNC(C)c2ccccc2)C(C)c2ccccc2)C(N)=O)Cc2cccc(OC)c2)C(=O)CN(C(=O)CN(Cc2ccc3c(c2)OCO3)C(=O)CNC(C)c2ccccc2)C(C)c2ccccc2)cc1` (centres undefined) (I: H-[X3][Gly(N-piperonyl)][X3][N(4-MeOBn)Gly][X1]KKMK-NH2 / II: H-[X3][Gly(N-piperonyl)][X3][N(4-MeOBn)Gly][X1]KKM; amide I:9-II:C; configuration not given here), the Activity result in series [3] and in series [6] was “Non-Toxic” throughout. Further, the outcome with HCC4017 [4] was inactive. Besides, the outcome in the series with HCC4017 [5] and in the series on HCC4017 [2] was Active. In addition, the IC50 in the series with HCC4017 [7] was 7 to 10 µM.
Take `COc1ccc(CN(CC(=O)N(CC(=O)NC(CCCCN)C(=O)NC(CCCCN)C(=O)NC(CCSC)C(=O)NCCCCC(NC(=O)C(CCSC)NC(=O)C(CCCCN)NC(=O)C(CCCCN)NC(=O)CN(CC(C)c2ccccc2)C(=O)CN(Cc2ccc(OC)cc2)C(=O)CN(C(=O)CN(Cc2ccc3c(c2)OCO3)C(=O)CNC(C)c2ccccc2)C(C)c2ccccc2)C(N)=O)CC(C)c2ccccc2)C(=O)CN(C(=O)CN(Cc2ccc3c(c2)OCO3)C(=O)CNC(C)c2ccccc2)C(C)c2ccccc2)cc1` (centres undefined) (I: H-[X3][Gly(N-piperonyl)][X3][N(4-MeOBn)Gly][X2]KKMK-NH2 / II: H-[X3][Gly(N-piperonyl)][X3][N(4-MeOBn)Gly][X2]KKM; amide I:9-II:C; configuration not given here): the Activity entry in series [3] and in series [6] was “Non-Toxic” in each case. In addition, the outcome with HCC4017 [4] was inactive. Also, the result in the series on HCC4017 [5] and in the series with HCC4017 [2] was Active. The 50% inhibitory concentration (IC50) in the series on HCC4017 [7] was 7 to 10 µM.

As a reminder, the IC50 is the concentration that gives 50% inhibition.
